Source: PubChem BioAssay (Broad Institute)
PGC1a acetyl inh: inhibitors of PGC1a acetylation signal, primary screen, cell-based, U2OS, AlphaScreen, inhibitor mode; inhibition, % at 15.6 µM; AlphaScreen anti-acetyl-lysine; with virally co-expressed GCN5 acetyltransferase; 350,000 tested, 0.17% active; AID 651687, 2012;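 active = every replicate shows inhibition of at least 40%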;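 note: 0% = neutral control wells and 100% = positive control wells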
FGF22 binding: binders of human FGF22 protein, primary screen, FGF22 synaptogenesis inhibitor project, biophysical, thermal shift, single point. Fibroblast growth factor 22 (Homo sapiens), Q9HCT0. activity (Tm shift, normalised), % at 9.99 µM. 340,000 tested, 1.5% active. recombinant FGF22 thermal shift, SYPRO orange fluorescence; percent of sucrose octasulfate shift, DMSO zero;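 active = mean Tm shift, scaled 0 neutral to 100 positive control, at about 1.3% or above, every replicate too, limit read from the data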
Target sequence (Q9HCT0 whole entry, looked up): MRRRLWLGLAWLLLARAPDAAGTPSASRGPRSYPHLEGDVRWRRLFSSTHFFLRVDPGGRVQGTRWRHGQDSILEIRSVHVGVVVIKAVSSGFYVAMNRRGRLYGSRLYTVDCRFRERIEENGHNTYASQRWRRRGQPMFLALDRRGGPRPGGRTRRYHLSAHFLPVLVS
SIRT5 inh: SIRT5 desuccinylase inhibitors, primary screen, biochemical, fluorescence imaging, single point, set 5 | 330,000 tested, 1.1% active | inhibition, % at 15 µM | NAD-dependent protein deacylase sirtuin-5, mitochondrial (Homo sapiens), Q9NXA8 | Purified SirT5, succinyl-peptide AMC, trypsin-coupled fluorescence; in the data active = inhibition above about 15%
Target sequence (Q9NXA8 whole entry, looked up): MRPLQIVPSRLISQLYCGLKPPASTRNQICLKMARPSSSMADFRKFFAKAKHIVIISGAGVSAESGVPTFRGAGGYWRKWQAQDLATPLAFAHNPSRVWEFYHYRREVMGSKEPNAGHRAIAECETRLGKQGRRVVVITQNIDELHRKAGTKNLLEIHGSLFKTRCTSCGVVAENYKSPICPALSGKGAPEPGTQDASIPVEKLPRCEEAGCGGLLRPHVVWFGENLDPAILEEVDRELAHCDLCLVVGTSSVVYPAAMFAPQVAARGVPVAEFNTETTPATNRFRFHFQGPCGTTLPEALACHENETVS
FN deposition inh: inhibitors of fibronectin matrix deposition, primary screen, AH1F cells, Alexa488-fibronectin fluorescence, plate reader; inhibition, % at 12.6 µM; AID 743247, 2014; AH1F fibroblasts, overnight; 350,000 tested, 0.086% active;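 active = mean inhibition across replicates of 30% or more, regardless of how many single replicates reach that level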;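 note: positive control wells lacked labelled fibronectin entirely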
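Assay system: AH1F fibroblasts / Quantity: 10000 cells per well / Medium: DMEM plus 2% serum, read in PBS / Reagent: labelled fibronectin 24 nM / Dosing: single dose, pinned / Times: 1 h cell attachment, overnight exposure to compound and label / Signal: fluorescence, ex 485 nm, em 525 nm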
ERAP1 inh: human ERAP1 aminopeptidase inhibitors, primary screen, biochemical, single point, plate reader | Endoplasmic reticulum aminopeptidase 1 (Homo sapiens), Q9NZ08 | recombinant ERAP1, Leu-AMC fluorescence, 60 min | inhibition, % at 10.7 µM | 340,000 tested, 0.15% active;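 active = mean replicate inhibition of at least 30%, or all replicates individually reaching that 30% level; inactive = mean below 30% and not every replicate reaching it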;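 note: 0% = neutral control wells and 100% = L-leucinethiol positive control wells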
Active calls of the source: *. Shown are actives, neighbours in structure and some others; about 2.2% of the full set was active somewhere.

For O=C(Cc1n[nH]c(=O)[nH]c1=O)N/N=C/c1ccccc1O the results were PGC1a acetyl inh -2, FN deposition inh 4 and ERAP1 inh -1.
Screening CCCCNC(=O)c1ccc2c(c1)ncn2C1CCCC1 returned PGC1a acetyl inh 52 and FN deposition inh 6.
Screening C[C@H]1CN([C@@H](C)CO)C(=O)Cc2cc(NC(=O)C3CC3)ccc2O[C@@H]1CN(C)Cc1ccccc1 returned FGF22 binding 0, SIRT5 inh 1 and ERAP1 inh 0.
For CCOCCn1c(N2CCN(c3ccccc3)CC2)nc2c1c(=O)[nH]c(=O)n2C the results were PGC1a acetyl inh 8, FGF22 binding 43*, SIRT5 inh 4, FN deposition inh 20 and ERAP1 inh 3.
`CN1c2ccc(-c3cccc(C#N)c3)cc2[C@@H]2[C@@H](CCN2C(=O)C2CC2)[C@@H]1CO` gave SIRT5 inh 2, FN deposition inh 2 and ERAP1 inh -1.
Cc1cccc(C)c1OCC(O)CNC(C)(C)C (stereo not given) was read as PGC1a acetyl inh -4 and FN deposition inh 8.
For C[C@H](CO)N1C[C@H](C)[C@@H](CN(C)C(=O)NC2CCCCC2)Oc2cc(C#Cc3cccc(F)c3)ccc2S1(=O)=O the results were PGC1a acetyl inh -10 and FN deposition inh -2.
`C[C@@H]1CN([C@H](C)CO)S(=O)(=O)c2ccc(C#Cc3cccc(F)c3)cc2O[C@@H]1CN(C)C(=O)NC1CCCCC1` gave PGC1a acetyl inh 12, FGF22 binding 0, SIRT5 inh 17*, FN deposition inh -7 and ERAP1 inh -3.
For N#C/C(=N\Nc1ccccc1)C(=N)N1CCCCC1 the results were PGC1a acetyl inh 1.
Screening C[C@H]1CN(C)C(=O)Cc2cc(N(C)C)ccc2O[C@H]1CN(C)C returned FN deposition inh 1.
`Cc1ccc(S(=O)(=O)N(C)C[C@@H]2Oc3ccc(NC(=O)CCCCCC(=O)Nc4ccccc4N)cc3C(=O)N([C@@H](C)CO)C[C@@H]2C)cc1` gave PGC1a acetyl inh -12, FGF22 binding 0, SIRT5 inh -3 and ERAP1 inh -2.
C/C=C(/C)C(=O)O[C@@H]1c2c(ccc3ccc(=O)oc23)OC(C)(C)[C@@H]1OC(=O)/C(C)=C\C was read as FGF22 binding 0, SIRT5 inh 31*, FN deposition inh -18 and ERAP1 inh -2.
`Cc1ccc(S(=O)(=O)N(C)C[C@H]2Oc3ccc(NC(=O)Cn4cnnn4)cc3CC(=O)N([C@@H](C)CO)C[C@H]2C)cc1` gave PGC1a acetyl inh -12, FGF22 binding 0, SIRT5 inh 34*, FN deposition inh 6 and ERAP1 inh 1.
`Cc1ccc(/C=C2/CNC/C(=C/c3ccc(C)cc3)C2=O)cc1` gave PGC1a acetyl inh 74*, FGF22 binding 0, SIRT5 inh -6, FN deposition inh 0 and ERAP1 inh 3.
Screening C[C@@H]1CN([C@@H](C)CO)S(=O)(=O)c2ccc(C#Cc3ccccn3)cc2O[C@@H]1CN(C)Cc1cccc(F)c1 returned PGC1a acetyl inh -16, FGF22 binding 0, SIRT5 inh 20* and ERAP1 inh 2.
Screening CCCCCCCCCCOC(=O)C[N+](C)(C)C/C=C(/C)Cl returned FGF22 binding 0, SIRT5 inh -1, FN deposition inh -17 and ERAP1 inh 36*.
`O=C(NC(=S)NCCN1CCOCC1)c1ccc(F)cc1` gave FGF22 binding 0, SIRT5 inh -1, FN deposition inh 0 and ERAP1 inh -2.
Screening Cc1noc(C)c1S(=O)(=O)Nc1cccc2c1O[C@@H](CN(C)Cc1ccc3c(c1)OCO3)[C@@H](C)CN([C@@H](C)CO)C2=O returned PGC1a acetyl inh 2, FGF22 binding 0, SIRT5 inh 1 and ERAP1 inh -2.
`Cc1ccc(S(=O)(=O)Nc2ccc3c(c2)C(=O)N(C)[C@@H]2CC[C@@H](CC(=O)O)O[C@@H]2CO3)cc1` gave PGC1a acetyl inh -7, FGF22 binding 0, SIRT5 inh 0, FN deposition inh -5 and ERAP1 inh -2.
Screening C[C@H](CO)N1C[C@H](C)[C@@H](CN(C)Cc2ccc(-c3ccccc3)cc2)Oc2ccc(NC(=O)CCCN(C)C)cc2C1=O returned PGC1a acetyl inh -7, FGF22 binding 0, SIRT5 inh 0, FN deposition inh -4 and ERAP1 inh 0.
CCCC#Cc1cnc2c(c1)C(=O)N([C@@H](C)CO)C[C@@H](C)[C@H](CN(C)C(=O)Nc1ccccc1OC)O2 was read as PGC1a acetyl inh -15, FGF22 binding 1, SIRT5 inh 4, FN deposition inh -7 and ERAP1 inh 5.
Screening CCOP(=O)(OCC)C(NC(=O)Nc1c(C)cc(C)cc1C)c1ccccc1 (stereo not given) returned PGC1a acetyl inh 2, FGF22 binding 43*, SIRT5 inh -2 and ERAP1 inh 3.
Screening CC(C)(C)Cc1nnc(NC(=O)Cc2cccs2)s1 returned PGC1a acetyl inh -9, FGF22 binding 0, SIRT5 inh 29*, FN deposition inh -4 and ERAP1 inh 2.
Screening C[C@H]1CN([C@@H](C)CO)S(=O)(=O)c2ccc(Br)cc2O[C@H]1CN(C)C(=O)C1CCCCC1 returned PGC1a acetyl inh -12 and FN deposition inh 0.
CCOc1ccc(-c2noc(CCCC(=O)NC3CCCC3)n2)cc1OC was read as PGC1a acetyl inh -6, FGF22 binding 0, SIRT5 inh 19*, FN deposition inh -1 and ERAP1 inh -3.
Screening CNC(=S)NCC(O)c1ccc([N+](=O)[O-])cc1 (stereo not given) returned FGF22 binding 44*, SIRT5 inh -3, FN deposition inh -3 and ERAP1 inh -4.
Cn1ccnc1SC(C(=O)O)c1ccccc1 (stereo not given) was read as PGC1a acetyl inh 11, FGF22 binding 0, SIRT5 inh 102*, FN deposition inh -3 and ERAP1 inh 2.
Screening COCc1cc(SC2CCCCC2)nc(C)n1 returned PGC1a acetyl inh 5, FGF22 binding 43* and ERAP1 inh -1.
Screening CCOC(=O)c1sc(NC(=O)CSc2nccn2C)nc1C returned PGC1a acetyl inh 0, FGF22 binding 0, SIRT5 inh 16*, FN deposition inh -1 and ERAP1 inh -7.
